For assay [1], the species on record is Mus musculus. As to the kind of experiment: Mortality rate in mice in low dose. The format is functional. The gist of the method:
(§1)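 Male B6D2F1 mice given compound daily by gavage in corn oil at the stated dose levels, with corn oil vehicle controls. Deaths counted as animals found dead or sacrificed moribund, with day(s) of death recorded. Heteroarotinoid groups ran to day 65 and low-dose reference groups to day 25.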

Assay [2] is filed under the species Mus musculus. As to the kind of experiment: Mortality rate in mice in high dose. The format is functional. The procedure, abridged:
as §1

The species entered for assay [3] is Mus musculus. As to the kind of experiment: Mortality rate in mice in mid dose 2. The format is functional. The gist of the method:
as §1

The species entered for assay [4] is Mus musculus. As to the kind of experiment: Effect of compound on serum triglycerides levels in mice at mid dose 2 on day 36. It counts as functional. The procedure, abridged:
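Male B6D2F1 mice were gavaged daily with compound in corn oil at low, mid 1, mid 2 or high dose. Serum triglycerides and circulating white blood cells were measured on the stated day (8, 29, 36, 65). Values are group mean ± SD expressed as % relative to corn-oil vehicle, with significance at p ≤ 0.05.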

For assay [5], the species on record is Mus musculus. Kind of assay: Fracture incidence in mouse at high dose; 3/8.
The species named for assay [6] is Mus musculus. As to the kind of experiment: Alopecia in mice observed at mid dose 1 with Hypervitaminosis; 2/16. The format is functional, organism-based.
The species entered for assay [7] is Mus musculus. As to the kind of experiment: Enlarged lymph in gross pathological observations in mice with hypervitaminosis A at mid dose 1 with gross observations/total number of mice in group; 2/16. The format is functional, organism-based.
For assay [8], the species on record is Mus musculus. As to the kind of experiment: Enlarged spleen in Gross pathological observations in mice with hypervitaminosis A at mid dose 1 with gross observations/total number of mice in group; 5/16. It counts as functional, organism-based.
Assay [9] is filed under the species Mus musculus. As to the kind of experiment: Enlarged spleen in Gross pathological observations in mice with hypervitaminosis A at mid dose 2 with gross observations/total number of mice in group; 6/16.
For assay [10], the species on record is Mus musculus. As to the kind of experiment: Effect of compound on adrenal to body weight ratios in mice at high dose on day 65; all the animals died by day 65. The format is functional, organism-based. The gist of the method: (§2)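 Male B6D2F1 mice dosed daily by gavage with compound in corn oil; vehicle 1 (corn oil) controls run to termination on day 65. Low, mid 1, mid 2 and high dose groups, with dosage increases partway through the study. Organ-to-body weight ratios (×1000) taken at necropsy on day 65, reported as mean ± SD for 4 to 8 animals and as % difference from vehicle.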

For assay [11], the species on record is Mus musculus. As to the kind of experiment: Effect of compound on right testicle to body weight ratios in mice at high dose on day 65; all the animals died by day 65. The format is functional, organism-based. The procedure, abridged: as §2
For assay [12], the species on record is Mus musculus. Kind of assay: Enlarged lymph in gross pathological observations in mice with hypervitaminosis A at low dose with gross observations/total number of mice in group; 6/16. The format is functional, organism-based.
Assay [13] is filed under the species Mus musculus. Kind of assay: Fracture incidence in mouse at mid dose 1; 5/8.
Assay [14] concerns Mus musculus. As to the kind of experiment: Avoiding pressure on limbs at 0.1 mg/kg/day dose in mice hypervitaminosis; 0/16. It counts as functional, organism-based. The conditions noted are these: Limb.
The subject of assay [15] is Mus musculus. As to the kind of experiment: Skin scaling at 0.05 mg/kg/day in mice with hypervitaminosis; 8/8. The format is functional, organism-based.
Assay [16] concerns Mus musculus. As to the kind of experiment: Calculated 30-day maximally tolerated dose based on 10% weight loss in mice at 0.01 mg/kg/day. It counts as functional.
Assay [17] has as its system Mus musculus. Kind of assay: Fracture incidents in mouse at 0.4 mg/kg/day; 3/12.
The test system of assay [18] is Mus musculus. As to the kind of experiment: Approximate day to determine 10% weight loss in mice at 0.01 mg/kg/day. The format is functional. The gist of the method: (§3)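 Male B6D2F1 mice dosed daily by gavage in corn oil; body weights followed to termination (day 65, or day 25 for TTNPB 0.01/0.05 mg/kg/day groups) and compared with the matching vehicle group. Value is approximate day of onset of 10% body weight reduction versus vehicle.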

In assay [19] the test system is Mus musculus. Kind of assay: Enlarged spleen in Enlarged spleen in Gross pathological observations with hypervitaminosis A in mice at 0.2 mg/kg/day dose with gross observations/total number of animals in group; 0/16. It counts as functional, organism-based.
Assay [20] has as its system Mus musculus. As to the kind of experiment: Alopecia observed at 0.01 mg/kg/day dose in mice with hypervitaminosis; 6/8. The format is functional, organism-based.
In assay [21] the test system is Mus musculus. Kind of assay: Approximate day to determine 10% weight loss in mice at 0.05 mg/kg/day. The format is functional. The gist of the method: as §3
Assay [22] deals with Mus musculus. As to the kind of experiment: Effect of compound on thymus to body weight ratios in mice at 0.8 mg/kg/day dose; all the animals died by day 65. It counts as functional, organism-based. The procedure, abridged: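 Male B6D2F1 mice were dosed daily by gavage in corn oil, with TTNPB given at 0.1–0.8 or 0.01/0.05 mg/kg/day. Thymus-to-body weight ratio (×1000) was taken at necropsy on day 65 against vehicle 1, or on day 25 for the 0.01/0.05 groups against vehicle 2. Mean ± SD of 4–8 animals, reported as % difference from vehicle.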

Assay [23] concerns Mus musculus. As to the kind of experiment: Average number of fractures per mouse at 0.05 mg/kg/day.
For assay [24], the system named is Mus musculus. As to the kind of experiment: Total dose of 10% weight loss in mice at 0.01 mg/kg/day. The format is functional.
The test system of assay [25] is Mus musculus. As to the kind of experiment: Alopecia observed at 0.8 mg/kg/day dose in mice with hypervitaminosis; 3/16. It counts as functional, organism-based.
Assay [26] relates to Mus musculus. Kind of assay: Fracture incidents in mouse at 0.2 mg/kg/day; 3/8.
The test system of assay [27] is Mus musculus. Kind of assay: Effect of compound on right testicle to body weight ratios in mice at 0.05 mg/kg/day dose on day 25; dead on day 65. The format is functional, organism-based.
Assay [28] concerns Mus musculus. As to the kind of experiment: Effect of compound on Spleen to body weight ratios in mice at 0.2 mg/kg/day dose on day 65; dead by day 65. The format is functional, organism-based. The gist of the method: as §2
The subject of assay [29] is Mus musculus. Kind of assay: Enlarged lymph in gross pathological observations with hypervitaminosis A in mice at 0.4 mg/kg/day dose with gross observations/total number of animals in group; 12/16. The format is functional, organism-based.
In assay [30] the test system is Mus musculus. As to the kind of experiment: Effect of compound on right testicle to body weight ratios in mice at 0.1 mg/kg/day dose; all the animals died by day 65. The format is functional, organism-based.
For assay [31], the system named is Mus musculus. Kind of assay: Effect of compound on adrenal to body weight ratios in mice at 0.1 mg/kg/day dose; all the animals died by day 65. The format is functional, organism-based.
The test system of assay [32] is Mus musculus. As to the kind of experiment: Effect of compound on adrenal to body weight ratios in mice at 0.05 mg/kg/day dose; measured on day 25.
Assay [33] has as its system Mus musculus. As to the kind of experiment: Effect of compound on adrenal to body weight ratios in mice at 0.8 mg/kg/day dose; all the animals died by day 65. It counts as functional, organism-based.
Assay [34] deals with Mus musculus. Kind of assay: Fracture incidents in mouse at 0.05 mg/kg/day; 7/8.
For assay [35], the system named is Mus musculus. Kind of assay: Skin scaling at 0.01 mg/kg/day in mice with hypervitaminosis; 4/8. It counts as functional, organism-based.
The test system of assay [36] is Mus musculus. Kind of assay: Effect of compound on Spleen to body weight ratios in mice at 0.1 mg/kg/day dose on day 65; dead by day 65. It counts as functional, organism-based. The procedure, abridged:
as §2

The species entered for assay [37] is Mus musculus. As to the kind of experiment: Skin scaling in mice at mid dose 1 with Hypervitaminosis; 1/16. The format is functional, organism-based.
For assay [38], the species on record is Mus musculus. Kind of assay: Skin scaling in mice at high dose with Hypervitaminosis; 0/16. The format is functional, organism-based.
Assay [39] is filed under the species Mus musculus. As to the kind of experiment: Avoiding pressure on limbs in mice at mid dose 1 with Hypervitaminosis; 0/16. The format is functional, organism-based. As to conditions: Limb.
The species entered for assay [40] is Mus musculus. As to the kind of experiment: Effect of compound on serum Alkaline phosphatase levels in mice at mid dose 1 on day 29. The format is functional. The procedure, abridged:
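Male B6D2F1 mice dosed daily by oral gavage in corn oil at low, mid 1, mid 2 or high dose. Blood sampled on set days (8, 29, 36, 65) for clinical chemistry, serum alkaline phosphatase and triglycerides. Group mean ± SD reported as % relative to vehicle 1; significance p < 0.05 versus corn oil vehicle.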

Calls of active or inactive are those of the source. The rule behind the calls is not given here. A value given as a limit tells only on which side of the number the result lay.

As for `CC(/C=C/C=C(\C)c1ccc2c(c1)C(C)(C)CCO2)=C\C(=O)O`, the Mortality in the assay filed under Mus musculus [1], in the assay listed under Mus musculus [2] and in the assay listed under Mus musculus [3] was 0 day of death throughout. Further, the Activity in the assay listed under Mus musculus [4] is 195.9; in the assay listed under Mus musculus [5], “Weak activity”. In addition, the result in the assay filed under Mus musculus [6] and in the assay listed under Mus musculus [7] was inactive.
Take `C/C(=C\c1ccc(C(=O)O)cc1)c1ccc2c(c1)C(C)(C)CCO2`: the Activity result is “Weak activity” in the assay listed under Mus musculus [8]; “Weak activity” in the assay filed under Mus musculus [9]; “Toxic” in the assay listed under Mus musculus [10]; “Toxic” in the assay filed under Mus musculus [11]; “Weak activity” in the assay filed under Mus musculus [12]; “Weak activity” in the assay listed under Mus musculus [13].
For `C/C(=C\c1ccc(C(=O)O)cc1)c1ccc2c(c1)C(C)(C)CCC2(C)C`, the result with Mus musculus [14], in the assay on Mus musculus [19] and in the assay on Mus musculus [25] was inactive. In addition, the result with Mus musculus [15], in the assay on Mus musculus [20], in the assay with Mus musculus [29] and with Mus musculus [34] was Active. In the assay with Mus musculus [16], the Max tolerated dose was over 0.008 mg/kg. In addition, the Activity entry with Mus musculus [17] was “Weak activity”; in the assay on Mus musculus [18] it was over 25; in the assay on Mus musculus [21], 8; with Mus musculus [22], “Toxic”; in the assay with Mus musculus [23], 3.3; in the assay on Mus musculus [26] it was “Weak activity”. Besides, the Activity entry in the assay with Mus musculus [27], in the assay with Mus musculus [28], in the assay on Mus musculus [30], with Mus musculus [31], with Mus musculus [32] and with Mus musculus [33] was “Toxic” in each case. The Activity entry in the assay with Mus musculus [35] is “Weak activity”; with Mus musculus [36], “Toxic”. Besides, the Dose with Mus musculus [24] was over 0.25 mg/kg.
As for `CC(/C=C/C=C(\C)c1ccc2c(c1)C(C)(C)CCS2)=C\C(=O)O`, the outcome in the assay listed under Mus musculus [37], in the assay filed under Mus musculus [38] and in the assay filed under Mus musculus [39] was inactive. In the assay listed under Mus musculus [40], the Activity is given as 135.8.

The values are drawn from ChEMBL document CHEMBL1130202, “Biologically active heteroarotinoids exhibiting anticancer activity and decreased toxicity” (J Med Chem, 1997).
